# Experimental data: ChEMBL document CHEMBL1137671, “Synthesis of 1-(2,6-dichlorophenyl)-3-methylene-1,3-dihydro-indol-2-one derivatives and in vitro anticancer evaluation against SW620 colon cancer cell line” (Eur J Med Chem, 2009)
# pIC50: −log10 of the molar value.
# Test system: SW-620
# Experiment: Cytotoxicity against human SW620 cells after 3 days by MTT assay
# Assay type: functional
# Conditions: SW-620, 72 h, read-out: ED50 (the source's name)
# In short: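 SW620 human colon cancer cells seeded at 10,000 per well and exposed to 1-100 µM for 72 h in a CO₂ incubator, with untreated controls. Then 125 µg MTT per well for 3 h, followed by lysis in 10% SDS-0.01 N HCl. Absorbance was read at 540 nm. % cytotoxicity = (1 − (treated − blank)/control) × 100.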
row,SMILES,EC50
1,O=C1/C(=C\c2cccc3ccccc23)c2ccccc2N1c1c(Cl)cccc1Cl,> 100 µg/mL
2,O=C1/C(=C/c2cc3ccccc3nc2Cl)c2ccccc2N1c1c(Cl)cccc1Cl,25 µg/mL
3,O=C1/C(=C/c2ccc(Cl)cc2)c2ccccc2N1c1c(Cl)cccc1Cl,100 µg/mL
4,O=C1/C(=C/c2ccc(Cl)cc2Cl)c2ccccc2N1c1c(Cl)cccc1Cl,2 µg/mL
5,O=C1Cc2ccccc2N1c1c(Cl)cccc1Cl,> 100 µg/mL
6,O=C1/C(=C/c2ccccc2[N+](=O)[O-])c2ccccc2N1c1c(Cl)cccc1Cl,90 µg/mL
7,COc1ccc(/C=C2/C(=O)N(c3c(Cl)cccc3Cl)c3ccccc32)cc1,> 100 µg/mL
8,O=C1/C(=C/c2cccc(Oc3ccccc3)c2)c2ccccc2N1c1c(Cl)cccc1Cl,50 µg/mL
9,COc1ccc(/C=C2/C(=O)N(c3c(Cl)cccc3Cl)c3ccccc32)cc1OC,50 µg/mL
10,CN(C)c1ccc(/C=C2/C(=O)N(c3c(Cl)cccc3Cl)c3ccccc32)cc1,> 100 µg/mL
11,O=C1/C(=C/c2c(Cl)cccc2Cl)c2ccccc2N1c1c(Cl)cccc1Cl,> 100 µg/mL
12,O=C1/C(=C/c2ccccc2)c2ccccc2N1c1c(Cl)cccc1Cl,100 µg/mL
13,O=C1/C(=C/c2cccc(Cl)c2)c2ccccc2N1c1c(Cl)cccc1Cl,50 µg/mL
14,Cc1ccc2cc(/C=C3/C(=O)N(c4c(Cl)cccc4Cl)c4ccccc43)c(Cl)nc2c1C,> 100 µg/mL
15,O=C1/C(=C/c2ccco2)c2ccccc2N1c1c(Cl)cccc1Cl,> 100 µg/mL
16,Cc1ccc2nc(Cl)c(/C=C3/C(=O)N(c4c(Cl)cccc4Cl)c4ccccc43)cc2c1,40 µg/mL
17,O=C1/C(=C/c2ccccc2Cl)c2ccccc2N1c1c(Cl)cccc1Cl,15 µg/mL
18,O=C1/C(=C/c2ccc(O)cc2)c2ccccc2N1c1c(Cl)cccc1Cl,50 µg/mL
19,O=C1/C(=C/c2ccc(F)cc2)c2ccccc2N1c1c(Cl)cccc1Cl,5 µg/mL

# Test system: not listed separately
# Experiment: Inhibition of FGFR autophosphorylation
# Conditions: not given
row,pIC50,SMILES
1,5.00,O=CN1CCN(c2ccc(/C=C3\C(=O)Nc4ccccc43)cc2)CC1
2,5.00,Cc1c[nH]c(/C=C2\C(=O)Nc3ccccc32)c1CCC(=O)O
